{"source": "paper PMC6613170", "about": "(Proceedings of the National Academy of Sciences of the …, 2019)", "key": {"[1]": {"system": "CFTR", "test": "CFTR assay", "assay_type": "cell-based, canine", "details": "100 nM PGE2"}, "[2]": {"target": "PDE4C3 (Homo sapiens, UniProt Q08493)", "sequence (Q08493 1-680 isoform Q08493-3, species assumed)": "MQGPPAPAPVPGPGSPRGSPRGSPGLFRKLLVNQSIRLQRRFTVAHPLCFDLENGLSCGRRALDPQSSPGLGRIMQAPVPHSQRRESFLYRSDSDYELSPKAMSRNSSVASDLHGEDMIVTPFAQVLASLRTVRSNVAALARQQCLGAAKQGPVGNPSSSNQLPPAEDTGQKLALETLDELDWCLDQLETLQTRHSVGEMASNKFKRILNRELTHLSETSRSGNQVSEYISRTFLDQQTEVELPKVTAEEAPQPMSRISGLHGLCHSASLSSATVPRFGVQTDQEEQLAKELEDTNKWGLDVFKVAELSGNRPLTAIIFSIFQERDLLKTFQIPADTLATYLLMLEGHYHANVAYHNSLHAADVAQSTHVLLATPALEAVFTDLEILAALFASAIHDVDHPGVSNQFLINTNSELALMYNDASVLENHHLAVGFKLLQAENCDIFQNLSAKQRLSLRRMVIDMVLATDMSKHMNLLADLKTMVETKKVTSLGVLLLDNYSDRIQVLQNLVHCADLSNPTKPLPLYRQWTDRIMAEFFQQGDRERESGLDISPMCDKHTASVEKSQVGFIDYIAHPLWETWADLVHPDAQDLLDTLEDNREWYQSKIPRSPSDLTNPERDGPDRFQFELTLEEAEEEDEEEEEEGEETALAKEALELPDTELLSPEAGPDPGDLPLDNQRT", "test": "cAMP phosphodiesterase assay, long isoform PDE4C3", "assay_type": "biochemical", "procedure,_shortened": "(§1)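 PDE4 constructs, including site-directed mutants, are expressed from pcDNA3.1 in transfected mammalian cells. Cells are lysed mechanically in KHEM buffer (50 mM KCl, 10 mM EGTA, 50 mM Hepes, 1.92 mM MgCl2, pH 7.4). Lysate is cleared at 2,000 × g for 10 min, then 100,000 × g for 30 min. Supernatant (200 ng–1 µg protein per reaction, BCA) is assayed for cAMP hydrolysis for 10 min under linear conditions.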"}, "[3]": {"system": "primary human ADPKD cells", "test": "Primary human ADPKD cell viability", "assay_type": "cell-based", "details": "unstimulated and vasopressin-treated cultures", "procedure,_shortened": "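Primary epithelial cells cultured from single kidney cysts of a patient with ADPKD, kept in supplier's proprietary media. For the cyst assay, cells were grown in biogels with RenalCyte media in 96- or 384-well format. Viability was read as luminescence-based detection of ATP as a function of living cells.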"}, "[4]": {"target": "DD1-R499D-PDE4D5 (Homo sapiens, UniProt Q08499, N238A/N239A/R237A/R563D)", "sequence (Q08499 1-745 isoform Q08499-6 R173A/N174A/N175A/R499D)": "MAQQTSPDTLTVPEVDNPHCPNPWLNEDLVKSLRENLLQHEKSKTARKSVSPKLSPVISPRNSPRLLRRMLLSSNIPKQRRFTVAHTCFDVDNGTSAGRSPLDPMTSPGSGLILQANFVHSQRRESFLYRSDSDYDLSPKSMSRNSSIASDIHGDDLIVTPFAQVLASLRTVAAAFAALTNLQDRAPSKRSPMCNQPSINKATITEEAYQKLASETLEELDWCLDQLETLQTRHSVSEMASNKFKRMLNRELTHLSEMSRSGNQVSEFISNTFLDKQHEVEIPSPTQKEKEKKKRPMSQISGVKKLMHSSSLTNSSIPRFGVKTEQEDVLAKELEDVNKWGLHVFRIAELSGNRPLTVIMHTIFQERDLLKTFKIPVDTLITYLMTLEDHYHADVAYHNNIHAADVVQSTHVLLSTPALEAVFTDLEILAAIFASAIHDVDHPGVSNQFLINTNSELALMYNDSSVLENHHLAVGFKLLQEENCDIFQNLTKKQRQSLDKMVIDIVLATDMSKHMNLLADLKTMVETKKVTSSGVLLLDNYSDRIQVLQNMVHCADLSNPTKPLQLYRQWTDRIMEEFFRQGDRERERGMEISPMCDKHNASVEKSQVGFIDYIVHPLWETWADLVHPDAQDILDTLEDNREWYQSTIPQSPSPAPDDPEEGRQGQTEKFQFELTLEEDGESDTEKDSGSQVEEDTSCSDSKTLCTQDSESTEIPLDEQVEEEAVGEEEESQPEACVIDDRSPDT", "test": "cAMP phosphodiesterase assay, dimerization-deficient mutant", "assay_type": "biochemical", "procedure,_shortened": "(§2)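 PDE4 constructs were expressed from pcDNA3.1 (mutants by site-directed mutagenesis) after lipid transfection into mammalian cells. Lysate was spun at 2,000 × g for 10 min, then 100,000 × g for 30 min, and supernatant protein was measured by BCA. cAMP hydrolysis used 200 ng–1 µg protein per reaction for 10 min, within the linear range.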"}, "[5]": {"system": "primary human ADPKD cells", "test": "Primary human kidney cell cyst assay", "assay_type": "cell-based", "procedure,_shortened": "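Primary epithelial cells from single kidney cysts of an ADPKD patient are grown in biogels with RenalCyte medium. Cysts form spontaneously or with 10 nM vasopressin, across graded test compound concentrations. Cysts are counted by manual imaging or automated whole-well imaging. Values are given as SD of four treatments.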"}, "[6]": {"system": "MDCK cells", "test": "MDCK cyst assay", "assay_type": "cell-based, canine"}, "[7]": {"system": "short isoforms of PDE4A, B, and D families", "test": "cAMP phosphodiesterase assay, short PDE4 isoforms", "assay_type": "biochemical", "procedure,_shortened": "as §1"}, "[8]": {"target": "PDE4A4 (Homo sapiens, UniProt P27815)", "sequence (P27815 whole entry, canonical isoform)": "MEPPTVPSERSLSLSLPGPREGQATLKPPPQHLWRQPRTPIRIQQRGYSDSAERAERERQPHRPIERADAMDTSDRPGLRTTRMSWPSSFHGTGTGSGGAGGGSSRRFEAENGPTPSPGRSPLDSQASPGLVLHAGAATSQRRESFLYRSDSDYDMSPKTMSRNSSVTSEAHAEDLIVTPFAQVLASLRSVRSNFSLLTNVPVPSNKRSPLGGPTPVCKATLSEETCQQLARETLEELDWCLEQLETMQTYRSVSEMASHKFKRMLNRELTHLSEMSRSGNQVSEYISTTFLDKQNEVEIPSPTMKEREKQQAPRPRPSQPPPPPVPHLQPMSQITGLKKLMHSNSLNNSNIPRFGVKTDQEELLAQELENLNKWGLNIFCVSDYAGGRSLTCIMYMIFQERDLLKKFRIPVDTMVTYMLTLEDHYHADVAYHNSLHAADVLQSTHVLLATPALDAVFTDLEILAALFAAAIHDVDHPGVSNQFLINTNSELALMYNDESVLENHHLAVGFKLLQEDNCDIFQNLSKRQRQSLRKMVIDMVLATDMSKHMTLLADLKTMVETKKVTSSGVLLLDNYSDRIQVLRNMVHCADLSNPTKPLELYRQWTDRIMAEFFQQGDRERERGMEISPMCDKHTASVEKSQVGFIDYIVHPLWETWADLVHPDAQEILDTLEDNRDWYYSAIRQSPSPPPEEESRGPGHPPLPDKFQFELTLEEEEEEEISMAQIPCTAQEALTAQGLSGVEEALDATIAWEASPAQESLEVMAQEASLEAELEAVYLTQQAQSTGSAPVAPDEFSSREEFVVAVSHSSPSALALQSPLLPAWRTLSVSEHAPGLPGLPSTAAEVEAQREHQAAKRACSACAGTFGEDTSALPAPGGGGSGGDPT", "test": "cAMP phosphodiesterase assay, long isoform PDE4A4", "assay_type": "biochemical", "details": "compared with the other long isoforms", "procedure,_shortened": "as §2"}, "[9]": {"target": "S126D:S133D-PDE4D5 (Homo sapiens, UniProt Q08499, S190D/S197D)", "sequence (Q08499 1-745 isoform Q08499-6 S126D/S133D)": "as the sequence (Q08499 1-745 isoform Q08499-6 R173A/N174A/N175A/R499D) above, with S126D, S133D, A173R, A174N, A175N, D499R counted along it", "test": "cAMP phosphodiesterase assay, PKA/MK2 double phosphomimetic mutant", "assay_type": "biochemical", "details": "relative to S126D-PDE4D5", "procedure,_shortened": "as §1"}, "[10]": {"system": "truncated core catalytic domain of PDE4D without UCR1, UCR2, and C-terminal tail", "test": "cAMP phosphodiesterase assay, truncated catalytic domain construct", "assay_type": "biochemical", "details": "n = 4", "procedure,_shortened": "as §1"}, "[11]": {"system": "MDCK cells", "test": "xCELLigence impedance-based proliferation assay", "assay_type": "cell-based, canine", "details": "2D culture; MR-L2 added 24 h after inception", "procedure,_shortened": "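MDCK cells are plated at 5,000 cells per well in 2D culture and left to adhere for 24 h. Test compound is then added, and cell number is followed by xCELLigence electrical-impedance monitoring.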"}, "[12]": {"target": "S133D-PDE4D5 (Homo sapiens, UniProt Q08499, S197D)", "sequence (Q08499 1-745 isoform Q08499-6 S133D)": "as the sequence (Q08499 1-745 isoform Q08499-6 R173A/N174A/N175A/R499D) above, with S133D, A173R, A174N, A175N, D499R counted along it", "test": "cAMP phosphodiesterase assay, MK2 phosphomimetic mutant", "assay_type": "biochemical", "procedure,_shortened": "as §2"}, "[13]": {"system": "MDCK cells", "test": "cAMP ELISA in forskolin-challenged MDCK cells", "assay_type": "cell-based, canine", "details": "15 min", "procedure,_shortened": "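MDCK cells in 2D culture (DMEM, 10% FBS) are pretreated for 1 h with test compound (3 µM), with or without roflumilast (100 nM), then challenged with forskolin (3 µM, 15 min). Intracellular and extracellular cAMP are measured with a commercial cAMP ELISA kit. Intracellular data are mean ± SD of n = 7 experiments; extracellular data come from three independent experiments.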"}, "[14]": {"system": "OX161 cells", "test": "OX161 cyst assay", "assay_type": "cell-based, human"}, "[15]": {"target": "human long form PDE4D5 (Homo sapiens, UniProt Q08499)", "sequence (Q08499 1-745 isoform Q08499-6)": "as the sequence (Q08499 1-745 isoform Q08499-6 R173A/N174A/N175A/R499D) above, with A173R, A174N, A175N, D499R counted along it", "test": "cAMP phosphodiesterase assay, long isoform PDE4D5", "assay_type": "biochemical", "procedure,_shortened": "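Human PDE4D5 is expressed from pcDNA3.1 in transfected mammalian cells. The 100,000 × g supernatant of KHEM-buffer lysates (200 ng–1 µg protein) is assayed for cAMP hydrolysis for 10 min under linear conditions, with test compound at 3, 10, 30 and 100 µM. Velocity is analysed by Eadie–Hofstee plot to give Vmax and Km for cAMP.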"}, "[16]": {"system": "MDCK cells", "test": "DNA normalized ATP levels in MDCK cystic cultures", "assay_type": "cell-based, canine", "details": "MR-L2 3 µM; ± SD"}, "[17]": {"target": "Ser651Asp-PDE4D5 (Homo sapiens, UniProt Q08499, S715D)", "sequence (Q08499 1-745 isoform Q08499-6 S651D)": "as the sequence (Q08499 1-745 isoform Q08499-6 R173A/N174A/N175A/R499D) above, with A173R, A174N, A175N, D499R, S651D counted along it", "test": "cAMP phosphodiesterase assay, Erk phosphomimetic mutant", "assay_type": "biochemical", "procedure,_shortened": "as §2"}, "[18]": {"target": "PDE4B1 (Homo sapiens, UniProt Q07343)", "sequence (Q07343 whole entry, species assumed, canonical isoform)": "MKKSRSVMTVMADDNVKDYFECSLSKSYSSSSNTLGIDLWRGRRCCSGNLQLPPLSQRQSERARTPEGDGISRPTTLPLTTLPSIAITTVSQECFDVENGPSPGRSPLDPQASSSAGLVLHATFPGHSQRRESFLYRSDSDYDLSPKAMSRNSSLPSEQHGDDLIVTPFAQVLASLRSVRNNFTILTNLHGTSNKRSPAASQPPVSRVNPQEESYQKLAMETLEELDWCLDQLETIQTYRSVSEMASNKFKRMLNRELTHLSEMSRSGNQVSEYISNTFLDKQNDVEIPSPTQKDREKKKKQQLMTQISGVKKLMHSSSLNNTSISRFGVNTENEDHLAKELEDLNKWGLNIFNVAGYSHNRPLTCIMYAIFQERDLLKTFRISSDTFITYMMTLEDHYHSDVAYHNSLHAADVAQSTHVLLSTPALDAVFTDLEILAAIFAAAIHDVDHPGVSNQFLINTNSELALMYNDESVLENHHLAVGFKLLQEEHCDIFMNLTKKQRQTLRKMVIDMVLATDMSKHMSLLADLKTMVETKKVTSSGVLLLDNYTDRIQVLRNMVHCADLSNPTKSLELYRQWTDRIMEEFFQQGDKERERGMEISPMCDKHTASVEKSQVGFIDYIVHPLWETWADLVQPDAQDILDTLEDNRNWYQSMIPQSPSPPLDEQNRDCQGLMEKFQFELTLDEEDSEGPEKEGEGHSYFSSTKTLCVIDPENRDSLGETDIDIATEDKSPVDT", "test": "cAMP phosphodiesterase assay, long isoform PDE4B1", "assay_type": "biochemical", "procedure,_shortened": "as §1"}}, "data": [{"smiles": "O=C(O)c1ccc(/C=C2\\SC(=S)N(c3cccc(C(F)(F)F)c3)C2=O)cc1", "note": "[CFTRINH172, reference compound]", "values": [{"measurement": "PGE2-induced membrane depolarization", "setting": "[1]; CFTR inhibitor 100 µM", "result": "reversed"}]}, {"smiles": "CCc1nc(-c2ccc(Cl)c(F)c2)nn1CC(=O)NCc1cc(Cl)cc(Cl)c1", "note": "[MR-L2, 2-(3-(4-chloro-3-fluorophenyl)-5-ethyl-1H-1,2,4-triazol-1-yl)-N-(3,5-dichlorobenzyl)acetamide]", "values": [{"measurement": "activation of PDE4C3", "setting": "[2]", "result": "activates"}, {"measurement": "cell viability", "setting": "[3]", "result": "without adversely affecting cell viability"}, {"measurement": "activation of DD1-R499D-PDE4D5", "setting": "[4]", "result": "complete loss of sensitivity to activation"}, {"measurement": "number of cysts formed in 3D culture", "setting": "[5]; unstimulated (spontaneous cyst formation)", "result": "clearly suppressed the number of cysts"}, {"measurement": "number of cysts formed in 3D culture", "setting": "[5]; vasopressin-treated (10 nM)", "result": "clearly suppressed the number of cysts"}, {"measurement": "PGE2-stimulated cyst formation", "setting": "[6]; MR-L2 3 µM, incremental PGE2 concentrations", "result": "suppressed"}, {"measurement": "forskolin-induced cyst formation", "setting": "[6]; MR-L2 3 µM, incremental forskolin concentrations", "result": "suppressed forskolin-induced cyst formation"}, {"measurement": "EC50", "setting": "[6]; read-out: EC50, suppression of PGE2-induced cyst formation, PGE2 300 nM", "result": 1000, "unit": "nM"}, {"measurement": "activation of short PDE4 isoforms", "setting": "[7]", "result": "did not activate"}, {"measurement": "PGE2-elicited CFTR activity (membrane depolarization)", "setting": "[1]; MR-L2 preincubation 40 min", "result": "clearly suppressed in a concentration-dependent manner"}, {"measurement": "activation of PDE4A4", "setting": "[8]", "result": "slightly enhanced magnitude of activation"}, {"measurement": "activation of S126D:S133D-PDE4D5", "setting": "[9]", "result": "partially restore sensitivity"}, {"measurement": "activation of truncated core catalytic domain of PDE4D", "setting": "[10]", "result": "does not activate"}, {"measurement": "effect on cell number (cytotoxicity)", "setting": "[11]", "result": "no effect"}, {"measurement": "activation of S133D-PDE4D5", "setting": "[12]", "result": "activated by MR-L2 to a similar extent to wild-type PDE4D5"}, {"measurement": "intracellular cAMP elevation in response to forskolin", "setting": "[13]; 1-h pretreatment with MR-L2, forskolin 3 µM", "result": "significantly suppressed cAMP elevation"}, {"measurement": "extracellular level of cAMP", "setting": "[13]; MR-L2 3 µM, 1 h before forskolin 3 µM", "result": "significantly reduced"}, {"measurement": "PGE2-stimulated cystogenesis of OX161 cells", "setting": "[14]; concentration-dependent", "result": "attenuated"}, {"measurement": "mode of action on cAMP hydrolysis by PDE4D5", "setting": "[15]", "result": "reversible, noncompetitive activator"}, {"measurement": "increase in activity over basal levels", "setting": "[15]; maximally effective concentrations of MR-L2", "result": "~60", "unit": "%"}, {"measurement": "reduction in the ATP/DNA ratio", "setting": "[16]", "result": "15.6 ± 30", "unit": "%"}, {"measurement": "activation of Ser651Asp-PDE4D5", "setting": "[17]", "result": "comparable increase in activity to that seen when employing wild-type PDE4D5"}, {"measurement": "activation of PDE4B1", "setting": "[18]", "result": "activates"}]}, {"smiles": "O=C(Nc1c(Cl)cncc1Cl)c1ccc(OC(F)F)c(OCC2CC2)c1", "note": "[roflumilast, reference compound]", "values": [{"measurement": "effect on suppression of cystogenesis by MR-L2 (3 µM)", "setting": "[6]; roflumilast 100 nM, PGE2 300 nM", "result": "interdict the suppression of cystogenesis"}, {"measurement": "effect on suppression of forskolin-stimulated cAMP accumulation by MR-L2 (3 µM)", "setting": "[13]; roflumilast 100 nM cotreatment, forskolin 3 µM", "result": "ablated the suppressive effect of MR-L2"}]}, {"smiles": "COc1ccc(C2CNC(=O)C2)cc1OC1CCCC1", "note": "(stereo not shown) [rolipram, reference compound]", "values": [{"measurement": "effect on agonist-driven (PGE2-induced) cyst formation", "setting": "[6]; increasing concentrations of rolipram", "result": "exacerbates agonist-driven cyst formation in a concentration-dependent manner"}, {"measurement": "cystogenesis of OX161 cells", "setting": "[14]; challenge with rolipram, 3D culture", "result": "enhanced"}]}]}
